Source: ChEMBL document CHEMBL1138476 (J Med Chem, 2009)
Converted amounts (≈) assume the structure as drawn.

Experiments:
[1] = Clearance in chimpanzee at 0.5 mg/kg, iv; format: ADME, organism-based, Pan troglodytes; design: dose 0.5 mg/kg, route intravenous; conditions: in vivo
How it was run: (§1)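 Chimpanzee PK. Oral: 1 mg/kg in two alert animals, given as a 1 mg/mL suspension in 50–50 (v/v) 0.5% methylcellulose/Tang orange juice with 1% Tween-80. IV: 0.5 mg/kg in one animal in 10% DMAC, 70% propylene glycol and deionized water, infused over 10 min (0.2 mL/kg). EDTA blood was taken predose and at 2–96 h; iv sampling added 6, 15 and 30 min.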

[2] = system: Rattus norvegicus; assay: Effect on acute renal function in rat assessed as change in urine potassium level per 100 gm body weight at 30 mg/kg, po (RVb= 60.3+/-11.1 mg/dl); format: functional
[3] = AUC (0 to infinity) in chimpanzee at 1 mg/kg, po; format: ADME, organism-based, Pan troglodytes; design: time infinity, dose 1 mg/kg, route oral; conditions: plasma; how it was run: as §1
[4] = system: Rattus norvegicus; assay: Effect on acute renal function in rat assessed as change in glucose level in urine per 100 gm body weight at 30 mg/kg, po (RVb= 9.9+/-1.9 mg/dl); format: functional
[5] = system: Rattus norvegicus; assay: Toxicity in rat assessed as time spent on rotarod at 30 mg/kg, po after 1 hr by rotarod test; format: organism-based; design: dose 30 mg/kg, route oral; conditions: in vivo
How it was run: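 Rats, n = 8 per dose, dosed po in 0.25% Methocel 1 h before testing, at 0, 1.0, 3.0, 10, 30 and 100 mg/kg. Read-out is time on rotorod (s), mean ± SEM, compared with the vehicle (zero-dose) group.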

[6] = Plasma concentration in dog at 0.3 mg/kg after intravenous infusion for 30 mins; format: ADME, organism-based, Canis lupus familiaris; design: dose 0.3 mg/kg, route intravenous
[7] = system: Canis familiaris; assay: Effect on respiratory function in spontaneously breathing mongrel dog assessed as change in peak expiratory flow at 5 mg/kg after intravenous infusion for 60 mins (RVb= 0.4+/-6.7 %); format: functional, Canis lupus familiaris
[8] = system: Rattus norvegicus; assay: Anxiolytic activity in rat assessed as decrease in latency to exit dark chamber at 3 mg/kg, po by defensive withdrawal test relative to untreated control; format: functional; design: scale not given: the % may be the effect or the level left
How it was run: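 Rat defensive withdrawal: latency to leave the dark chamber and explore the open field, maximum 900 s. Dosed orally in 0.25% Methocel 60 min before testing; n = 8 per dose, mean ± SEM. Analysed by Kruskal–Wallis followed by Mann–Whitney U against vehicle.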

[9] = Half life in Beagle dog at 1 mg/kg, po by cassette dosing; format: ADME, organism-based, Canis lupus familiaris; design: dose 1 mg/kg, route oral; conditions: in vivo
[10] = target: T1, Corticotropin-releasing factor-binding protein (Homo sapiens, UniProt P24387); assay: Binding affinity to human recombinant CRF binding protein
T1 sequence (P24387 whole entry): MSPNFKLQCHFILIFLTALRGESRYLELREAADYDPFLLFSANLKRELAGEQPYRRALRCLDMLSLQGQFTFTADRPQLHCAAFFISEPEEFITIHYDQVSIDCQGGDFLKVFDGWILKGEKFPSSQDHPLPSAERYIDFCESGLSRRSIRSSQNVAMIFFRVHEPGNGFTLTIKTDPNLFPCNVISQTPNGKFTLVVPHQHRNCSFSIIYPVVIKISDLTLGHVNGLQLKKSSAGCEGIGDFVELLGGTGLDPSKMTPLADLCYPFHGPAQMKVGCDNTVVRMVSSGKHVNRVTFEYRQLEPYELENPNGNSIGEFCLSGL

[11] = Plasma concentration in spontaneously breathing dog at 5 mg/kg, iv after 6 mins; format: ADME, organism-based, Canis lupus familiaris; design: dose 5 mg/kg, route intravenous
How it was run: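 Spontaneously breathing, barbiturate-anesthetized mongrel dogs (n = 4) infused iv at 5.0 mg/kg over 6 min. Total pooled plasma concentrations taken at 6, 15, 30 and 60 min.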

[12] = system: Rattus norvegicus; assay: Effect on acute renal function in rat assessed as change in urine chloride level per 100 gm body weight at 30 mg/kg, po (RVb= 95.3+/-11.6 mg/dl); format: functional
[13] = system: Rattus norvegicus; assay: Toxicity in rat assessed as total distance traveled at 10 mg/kg, po after 1 hr by spontaneous locomotor test; format: functional
How it was run: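 Rat spontaneous locomotor activity test with oral dosing in 0.25% Methocel 1 h before testing, at doses up to 100 mg/kg. Values are mean ± SEM, with N rats per group, compared with the vehicle (zero-dose) group.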

[14] = Oral bioavailability in chimpanzee at 1 mg/kg; format: ADME, organism-based, Pan troglodytes; conditions: in vivo
How it was run: (§2)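 Two alert chimpanzees were given 1 mg/kg po as a 1 mg/mL suspension in 50:50 (v/v) 0.5% methylcellulose and Tang orange juice containing 1% Tween-80. EDTA blood was taken predose and at 2–96 h. Bioavailability was calculated against a 0.5 mg/kg iv dose given to one animal.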

[15] = system: Canis familiaris; assay: Effect on respiratory function in spontaneously breathing mongrel dog assessed as change in heart rate at 5 mg/kg after intravenous infusion for 60 mins (RVb= -0.9+/-5.8 %); format: functional, Canis lupus familiaris
[16] = system: Rattus norvegicus; assay: Effect on acute renal function in rat assessed as change in urine creatinine level per 100 gm body weight at 30 mg/kg, po (RVb= 16.2+/-3.3 mg/dl); format: functional
[17] = system: Canis familiaris; assay: Effect on respiratory function in spontaneously breathing mongrel dog assessed as change in respiration rate at 5 mg/kg after intravenous infusion for 60 mins (RVb= -19.5+/-16.3 %); format: functional, Canis lupus familiaris
[18] = system: Rattus norvegicus; assay: Effect on acute renal function in rat assessed as change in urine urea level per 100 gm body weight at 30 mg/kg, po (RVb= 321+/-62 mg/dl); format: functional
[19] = system: Canis familiaris; assay: Effect on respiratory function in spontaneously breathing mongrel dog assessed as change in minute volume at 5 mg/kg after intravenous infusion for 30 mins (RVb= 1.0+/-9.7 %); format: functional, Canis lupus familiaris
[20] = Elimination half life in chimpanzee at 1 mg/kg, po; format: ADME, organism-based, Pan troglodytes; design: dose 1 mg/kg, route oral; conditions: in vivo, read-out: beta t1/2 (converted); how it was run: as §2
[21] = system: Canis familiaris; assay: Effect on respiratory function in spontaneously breathing mongrel dog assessed as change in peak expiratory flow at 5 mg/kg after intravenous infusion for 15 mins (RVb= -8.4+/-6.6 %); format: functional, Canis lupus familiaris
[22] = system: Canis familiaris; assay: Effect on respiratory function in spontaneously breathing mongrel dog assessed as change in airway resistance at 5 mg/kg after intravenous infusion for 30 mins (RVb= 20.2+/-12.3 %); format: functional, Canis lupus familiaris
[23] = system: Canis familiaris; assay: Effect on respiratory function in spontaneously breathing mongrel dog assessed as change in peak expiratory flow at 5 mg/kg after intravenous infusion for 6 mins (RVb= 3.6+/-3.7 %); format: functional, Canis lupus familiaris
[24] = Plasma concentration in rat at 30 mg/kg, po after 5 hrs; format: ADME, organism-based; design: dose 30 mg/kg, route oral
How it was run: (§3)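 Rats (n = 9, renal function study) given 30 mg/kg po; plasma levels measured in a separate cohort dosed the same way, sampled at 1 and 5 h after dosing.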

[25] = Plasma concentration in rat at 30 mg/kg, po after 1 hr; format: ADME, organism-based; design: dose 30 mg/kg, route oral; how it was run: as §3
[26] = system: Rattus norvegicus; assay: Toxicity in rat assessed as time spent on rotarod at 100 mg/kg, po after 1 hr by rotarod test; format: organism-based; design: dose 100 mg/kg, route oral; conditions: in vivo
How it was run: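 Rats (N = 8 per dose) dosed po in 0.25% Methocel 1 h before rotorod testing. Time on rotorod in s, given as mean ± SEM against a vehicle (zero dose) group.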

[27] = Aqueous solubility at pH 7.4; format: physicochemical; conditions: aqueous medium
How it was run: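 Solubility measured in water at pH 7.4.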

CC[C@@H](C)Nc1nc(C)nc2c(-c3ccc(OC)nc3C)c(C)nn12 [PEXACERFONT]
clearance [1]: 2 mL/min/kg
Activity [2]: 32.1 mg/dL
AUC(0-inf) [3]: 11.7 µM·h
Activity [4]: 4.4 mg/dL
Time [5]: 157 s
concentration at 0.5 h [6]: 150 nM
Activity [7]: 7.5%
Activity [8]: 44%
half-life [9]: 10.7 h
IC50 [10]: > 1000 nM
concentration at 0.1 h [11]: 1790 nM
Activity [12]: 80 mmol/L
Activity [13]: 3695 cm
bioavailability [14]: 49%
Activity [15]: -2.3%
Activity [16]: 8 mg/dL
Activity [17]: -14.6%
Activity [18]: 166 mg/dL
Activity [19]: -30.8%
half-life [20]: 26 h
Activity [21]: -0.1%
Activity [22]: -57.5%
Activity [23]: -12.5%
concentration at 5 h [24]: 4950 nM
concentration at 1 h [25]: 3990 nM
Time [26]: 121 s
solubility [27]: 16 µg/mL (≈ 47 µM)
